Reference: ChEMBL document CHEMBL1139976, “Liver X receptor antagonists with a phthalimide skeleton derived from thalidomide-related glucosidase inhibitors” (Bioorg Med Chem Lett, 2007)
Calls of active or inactive are those of the source. No cut-off for these calls is given here.

Key:
[1] = Inhibition of alpha glucosidase; design: species or system Homo sapiens
In short: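 The enzyme (25 mU/mL) was preincubated with a range of compound concentrations in 10 mM phosphate buffer, pH 7.2, at 37 °C for 10 min. p-Nitrophenyl-alpha-D-glucopyranoside was then added to 0.16 mM final and incubated 30 min at 37 °C. The reaction was basified with 0.5 M Na2CO3 and released p-nitrophenol read at 400 nm. IC50 values were derived.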

[2] = target: T1, Oxysterols receptor LXR-alpha (Homo sapiens) (UniProt Q13133); test: Antagonist activity at human recombinant LXRalpha expressed in HEK293 cells assessed as inhibition of T0901317-induced transcriptional activation at 100 uM by luciferase assay; format: functional, cell-based
T1 sequence (whole entry): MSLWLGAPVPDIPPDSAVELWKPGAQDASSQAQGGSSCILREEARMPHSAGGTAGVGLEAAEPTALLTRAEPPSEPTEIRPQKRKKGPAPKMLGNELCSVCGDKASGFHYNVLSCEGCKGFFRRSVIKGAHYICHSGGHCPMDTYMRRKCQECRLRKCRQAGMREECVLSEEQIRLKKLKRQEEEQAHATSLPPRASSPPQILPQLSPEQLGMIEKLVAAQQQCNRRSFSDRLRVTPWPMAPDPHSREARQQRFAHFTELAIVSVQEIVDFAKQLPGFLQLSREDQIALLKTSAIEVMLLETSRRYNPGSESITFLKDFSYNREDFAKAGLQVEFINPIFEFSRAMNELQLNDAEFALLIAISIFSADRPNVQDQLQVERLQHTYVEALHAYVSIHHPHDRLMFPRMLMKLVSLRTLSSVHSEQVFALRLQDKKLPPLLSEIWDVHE
In short: (§1)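 GAL4 DNA-binding domain fused to human LXR (alpha or beta) as receptor plasmid, TK-MH100x4-LUC reporter, and CMX beta-galactosidase for normalization. HEK293 cells in DMEM with 5% FBS, 37 °C, 5% CO2. Transfected by calcium phosphate coprecipitation. Compounds added 8 h post-transfection together with 0.1 µM T0901317, whose response alone was set as 100%. Luciferase read on a luminometer. Three repeats, normalized averages.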

[3] = target: T2, Oxysterols receptor LXR-beta (Homo sapiens) (UniProt P55055); test: Antagonist activity at human recombinant LXRbeta expressed in HEK293 cells assessed as inhibition of T0901317-induced transcriptional activation at 100 uM by luciferase assay; format: functional, cell-based; in short: as §1
T2 sequence (whole entry): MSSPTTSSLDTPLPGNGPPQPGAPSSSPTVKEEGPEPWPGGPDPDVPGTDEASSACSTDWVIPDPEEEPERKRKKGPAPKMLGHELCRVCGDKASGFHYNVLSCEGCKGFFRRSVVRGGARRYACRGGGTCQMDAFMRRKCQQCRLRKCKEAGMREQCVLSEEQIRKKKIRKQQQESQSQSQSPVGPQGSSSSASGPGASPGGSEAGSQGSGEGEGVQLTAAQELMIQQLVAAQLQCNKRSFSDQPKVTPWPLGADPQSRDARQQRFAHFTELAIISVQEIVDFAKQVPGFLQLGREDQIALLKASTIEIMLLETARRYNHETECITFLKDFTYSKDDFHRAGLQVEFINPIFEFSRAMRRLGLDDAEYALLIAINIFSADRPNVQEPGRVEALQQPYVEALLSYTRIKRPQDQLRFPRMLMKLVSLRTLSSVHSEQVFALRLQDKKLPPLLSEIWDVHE

HEK293 = test: Cytotoxicity against HEK293 cells at 100 uM; format: cell-based; conditions: human, hek293, 100 µM
Homo sapiens [4] = organism: Homo sapiens; test: Inhibition of dipeptidylpeptidase 4
Homo sapiens [5] = organism: Homo sapiens; test: Inhibition of maltase
[6] = target: T3, Oxysterols receptor LXR-alpha (Homo sapiens, UniProt Q13133); test: Antagonist activity at human recombinant LXRalpha expressed in HEK293 cells assessed as inhibition of T0901317-induced transcriptional activation by luciferase assay; format: functional, cell-based
T3 sequence (Q13133 whole entry): T1 sequence (whole entry)

[7] = target: T4, Oxysterols receptor LXR-beta (Homo sapiens, UniProt P55055); test: Antagonist activity at human recombinant LXRbeta expressed in HEK293 cells assessed as inhibition of T0901317-induced transcriptional activation by luciferase assay; format: functional, cell-based
T4 sequence (P55055 whole entry): T2 sequence (whole entry)

IC50 [1] [µM] | inhibition [2] [%] | inhibition [3] [%] | SMILES | other results
2.6 |  |  | O=C1c2c(Cl)c(Cl)c(Cl)c(Cl)c2C(=O)N1c1ccccc1 | Activity [2]: inactive; Activity [3]: inactive
24.7 |  |  | CCCCCCc1ccccc1N1C(=O)c2ccccc2C1=O | Activity (HEK293): 57%; Activity (Homo sapiens [4]): inactive; Activity (Homo sapiens [5]): inactive; IC50 [6]: 13 µM; IC50 [7]: 65 µM
6 | 38 | 38 | O=C1c2c(Cl)c(Cl)c(Cl)c(Cl)c2C(=O)N1CCc1ccccc1 | 
2.4 | 61 | 49 | CC(C)c1cccc(C(C)C)c1N1C(=O)c2c(Cl)c(Cl)c(Cl)c(Cl)c2C1=O | 
6.8 |  |  | O=C1c2c(Cl)c(Cl)c(Cl)c(Cl)c2C(=O)N1CCCCCCCCCCc1ccccc1 | Activity [2]: inactive; Activity [3]: inactive
8 | 94 | 92 | CC(C)c1cccc(C(C)C)c1N1C(=O)c2ccccc2C1=S | Activity (HEK293): 73%; Activity (Homo sapiens [4]): Active; Activity (Homo sapiens [5]): Active
10.9 | 60 | 51 | O=C1c2c(Cl)c(Cl)c(Cl)c(Cl)c2C(=O)N1Cc1ccccc1 | 
 | 66 | 45 | O=C1c2ccc(Cl)cc2C(=O)N1CCCCc1ccccc1 | 
16.2 |  |  | O=C1c2ccccc2C(=O)N1c1ccccc1CCc1ccccc1 | Activity (HEK293): 48%; Activity (Homo sapiens [4]): inactive; Activity (Homo sapiens [5]): inactive
2 | 53 | 49 | O=C1c2c(Cl)c(Cl)c(Cl)c(Cl)c2C(=O)N1CCCCc1ccccc1 | 
3.5 | 42 | 3 | O=C1c2c(Cl)c(Cl)c(Cl)c(Cl)c2C(=O)N1CCCCCc1ccccc1 | 
 | 50 | 35 | O=C1c2cc(Cl)c(Cl)cc2C(=O)N1CCCCc1ccccc1 | 
4.5 | 59 | 52 | O=C1c2c(Cl)c(Cl)c(Cl)c(Cl)c2C(=O)N1CCCc1ccccc1 | 
